Laboratory results as given in ChEMBL document CHEMBL4118192, “BET bromodomain ligands: Probing the WPF shelf to improve BRD4 bromodomain affinity and metabolic stability” (Bioorg Med Chem, 2018).

Key:
Format in all cases: functional
A549 [1] = experiment: Growth inhibition of human A549/ATCC cells at 10 uM after 48 hrs by sulforhodamine B assay relative to control; details: A549, 48 h, read-out: GI
How it was run: (§1)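 NCI-60 single-dose screen at 10 μM for 48 h. Percent growth inhibition was measured by sulforhodamine B staining of cellular protein.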

CAKI-1 [2] = experiment: Growth inhibition of human CAKI-1 cells at 10 uM after 48 hrs by sulforhodamine B assay relative to control; details: CAKI-1, 48 h, read-out: GI; how it was run: as §1
SK-OV-3 = experiment: Growth inhibition of human SKOV3 cells at 10 uM after 48 hrs by sulforhodamine B assay relative to control; details: SK-OV-3, 48 h, read-out: GI
How it was run: (§2)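 NCI-60 human cancer cell line screen, single-dose pass: cells exposed to 10 μM for 48 h. Cellular protein content read out by sulforhodamine B staining, and growth inhibition expressed relative to untreated control.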

HT-29 [3] = experiment: Growth inhibition of human HT-29 cells at 10 uM after 48 hrs by sulforhodamine B assay relative to control; details: HT-29, 48 h, read-out: GI; how it was run: as §1
OVCAR-3 = experiment: Growth inhibition of human OVCAR3 cells after 48 hrs by sulforhodamine B assay; details: OVCAR-3, 48 h
How it was run: (§3)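 NCI-60 panel follow-up: five concentrations from 10 nM to 100 μM, 48 h exposure. Growth read by sulforhodamine B protein staining. GI50 derived from the concentration-response, with the concentration for total growth inhibition (TGI) also recorded when below 100 μM.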

NCI-H522 = experiment: Growth inhibition of human NCI-H522 cells at 10 uM after 48 hrs by sulforhodamine B assay relative to control; details: NCI-H522, 48 h, read-out: GI; how it was run: as §2
PC-3 = experiment: Growth inhibition of human PC3 cells at 10 uM after 48 hrs by sulforhodamine B assay relative to control; details: PC-3, 48 h, read-out: GI; how it was run: as §2
HOP-62 = experiment: Growth inhibition of human HOP62 cells after 48 hrs by sulforhodamine B assay; details: HOP-62, 48 h
How it was run: (§4)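 NCI-60 panel screen. Cells were exposed for 48 h at five concentrations between 10 nM and 100 μM. Cellular protein was read by sulforhodamine B staining, and GI50 and total growth inhibition (TGI) concentrations were derived.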

SF-295 [4] = experiment: Growth inhibition of human SF295 cells after 48 hrs by sulforhodamine B assay; details: SF-295, 48 h; how it was run: as §3
Hs-578T = experiment: Growth inhibition of human Hs 578T cells after 48 hrs by sulforhodamine B assay; how it was run: as §4
MDA-MB-435 = experiment: Growth inhibition of human MDA-MB-435 cells at 10 uM after 48 hrs by sulforhodamine B assay relative to control; details: MDA-MB-435, 48 h, read-out: GI; how it was run: as §2
UACC-257 = experiment: Growth inhibition of human UACC257 cells at 10 uM after 48 hrs by sulforhodamine B assay relative to control; details: UACC-257, 48 h, read-out: GI
How it was run: (§5)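 NCI-60 human cancer cell line screen, single dose of 10 μM for 48 h. Cellular protein content read by sulforhodamine B staining; growth inhibition expressed relative to untreated control.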

HT-29 [5] = experiment: Growth inhibition of human HT-29 cells after 48 hrs by SRB assay; details: HT-29, 48 h
How it was run: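 In-house assay. Cells were seeded into 96-well plates at a density for exponential growth and treated with a concentration range for 48 h. They were then fixed in 10% (w/v) TCA and stained with sulforhodamine B. The 50% growth-inhibitory concentration relative to control cells was calculated as the mean of three repeats ± standard deviation.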

IGROV-1 [6] = experiment: Growth inhibition of human IGROV1 cells at 10 uM after 48 hrs by sulforhodamine B assay relative to control; details: IGROV-1, 48 h, read-out: GI; how it was run: as §1
UO-31 = experiment: Growth inhibition of human UO31 cells after 48 hrs by sulforhodamine B assay; details: UO-31, 48 h
How it was run: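 NCI-60 panel cells treated at five concentrations from 10 nM to 100 μM for 48 h. Read-out by sulforhodamine B protein stain. GI50 and total growth inhibition (TGI, if below 100 μM) taken from the concentration-response data.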

HOP-92 = experiment: Growth inhibition of human HOP92 cells after 48 hrs by sulforhodamine B assay; details: HOP-92, 48 h; how it was run: as §4
LOX IMVI [7] = experiment: Growth inhibition of human LOXIMVI cells at 10 uM after 48 hrs by sulforhodamine B assay relative to control; details: read-out: GI; how it was run: as §1
MCF7 = experiment: Growth inhibition of human MCF7 cells at 10 uM after 48 hrs by sulforhodamine B assay relative to control; details: MCF7, 48 h, read-out: GI; how it was run: as §1
LOX IMVI [8] = experiment: Growth inhibition of human LOXIMVI cells after 48 hrs by sulforhodamine B assay; how it was run: as §4
IGROV-1 [9] = experiment: Growth inhibition of human IGROV1 cells after 48 hrs by sulforhodamine B assay; details: IGROV-1, 48 h; how it was run: as §4
BT-549 = experiment: Growth inhibition of human BT549 cells after 48 hrs by sulforhodamine B assay; details: BT-549, 48 h; how it was run: as §4
HCT-116 = experiment: Growth inhibition of human HCT116 cells at 10 uM after 48 hrs by sulforhodamine B assay relative to control; details: HCT-116, 48 h, read-out: GI; how it was run: as §1
NCI/ADR-RES = experiment: Growth inhibition of human NCI-ADR-RES cells at 10 uM after 48 hrs by sulforhodamine B assay relative to control; details: read-out: GI; how it was run: as §2
MDA-MB-468 = experiment: Growth inhibition of human MDA-MB-468 cells at 10 uM after 48 hrs by sulforhodamine B assay relative to control; details: MDA-MB-468, 48 h, read-out: GI; how it was run: as §2
SN12C = experiment: Growth inhibition of human SN12C cells after 48 hrs by sulforhodamine B assay; how it was run: as §3
SNB-75 = experiment: Growth inhibition of human SNB75 cells at 10 uM after 48 hrs by sulforhodamine B assay relative to control; details: SNB-75, 48 h, read-out: GI; how it was run: as §5
SF-295 [10] = experiment: Growth inhibition of human SF295 cells at 10 uM after 48 hrs by sulforhodamine B assay relative to control; details: SF-295, 48 h, read-out: GI; how it was run: as §2
SK-MEL-28 = experiment: Growth inhibition of human SK-MEL-28 cells after 48 hrs by sulforhodamine B assay; details: SK-MEL-28, 48 h; how it was run: as §3
MDA-MB-231 [11] = experiment: Growth inhibition of human MDA-MB-231 cells at 10 uM after 48 hrs by sulforhodamine B assay relative to control; details: MDA-MB-231, 48 h, read-out: GI; how it was run: as §1
HCC 2998 = experiment: Growth inhibition of human HCC2998 cells at 10 uM after 48 hrs by sulforhodamine B assay relative to control; details: HCC 2998, 48 h, read-out: GI; how it was run: as §1
A549 [12] = experiment: Growth inhibition of human A549/ATCC cells after 48 hrs by sulforhodamine B assay; details: A549, 48 h; how it was run: as §4
MDA-MB-231 [13] = experiment: Growth inhibition of human MDA-MB-231 cells after 48 hrs by sulforhodamine B assay; details: MDA-MB-231, 48 h; how it was run: as §4
CAKI-1 [14] = experiment: Growth inhibition of human CAKI-1 cells after 48 hrs by sulforhodamine B assay; details: CAKI-1, 48 h; how it was run: as §4

Row | Compound | inhibition of growth at 10 µM (A549 [1]) [%] | inhibition of growth at 10 µM (CAKI-1 [2]) [%] | inhibition of growth at 10 µM (SK-OV-3) [%] | inhibition of growth at 10 µM (HT-29 [3]) [%] | GI50 (OVCAR-3) [µM] | inhibition of growth at 10 µM (NCI-H522) [%] | inhibition of growth at 10 µM (PC-3) [%] | GI50 (HOP-62) [µM] | GI50 (SF-295 [4]) [µM] | GI50 (Hs-578T) [µM] | TGI (Hs-578T) [µM] | inhibition of growth at 10 µM (MDA-MB-435) [%] | inhibition of growth at 10 µM (UACC-257) [%] | GI50 (HT-29 [5]) [µM] | inhibition of growth at 10 µM (IGROV-1 [6]) [%] | GI50 (UO-31) [µM] | GI50 (HOP-92) [µM] | TGI (HOP-92) [µM] | inhibition of growth at 10 µM (LOX IMVI [7]) [%] | inhibition of growth at 10 µM (MCF7) [%] | also measured
1 | COc1ccccc1S(=O)(=O)Nc1ccc2c(c1)CN(C)C(=O)N2 | 49.5 | 78.8 | 50.9 | 77.2 | 4 | 73.9 | 64.7 | 2.5 | 13.5 | 1.9 | 63.1 | 65.8 | 66.2 | 3 | 76 | 1.1 | 1.2 | 70.8 | 70.9 | 78.5 | TGI (OVCAR-3): 87.1 µM; GI50 (LOX IMVI [8]): 3.5 µM; TGI (LOX IMVI [8]): 21.4 µM; GI50 (IGROV-1 [9]): 6.3 µM; GI50 (BT-549): 14.8 µM; inhibition of growth at 10 µM (HCT-116): 50.3%; inhibition of growth at 10 µM (NCI/ADR-RES): 31.1%; inhibition of growth at 10 µM (MDA-MB-468): 78.9%; GI50 (SN12C): 6.8 µM; inhibition of growth at 10 µM (SNB-75): 82.5%; inhibition of growth at 10 µM (SF-295 [10]): 94.7%; GI50 (SK-MEL-28): 6.2 µM; inhibition of growth at 10 µM (MDA-MB-231 [11]): 45.3%; inhibition of growth at 10 µM (HCC 2998): 35.6%; GI50 (A549 [12]): 19.5 µM; GI50 (MDA-MB-231 [13]): 3.5 µM; GI50 (CAKI-1 [14]): 3.6 µM
2 | Cc1noc(C)c1-c1cc(O)cc(C(O)c2ccccc2)c1 (stereo not drawn) | 44.6 | 76.2 | 56.3 | 65.4 | 6.64 | 77.9 | 51.6 | 4.89 | 7.31 | 1.93 | 90.7 | 56.1 | 59.6 | 4.54 to 5.79 | 54 | 4.58 | 1.02 | 72.9 | 72.7 | 79.1 | GI50 (LOX IMVI [8]): 3.6 µM; TGI (LOX IMVI [8]): 80.5 µM; GI50 (IGROV-1 [9]): 23.2 µM; GI50 (BT-549): 28.2 µM; inhibition of growth at 10 µM (HCT-116): 42%; inhibition of growth at 10 µM (NCI/ADR-RES): 40.8%; inhibition of growth at 10 µM (MDA-MB-468): 75.1%; GI50 (SN12C): 3.99 µM; inhibition of growth at 10 µM (SNB-75): 113%; inhibition of growth at 10 µM (SF-295 [10]): 57.5%; GI50 (SK-MEL-28): 9.15 µM; inhibition of growth at 10 µM (MDA-MB-231 [11]): 37.6%; inhibition of growth at 10 µM (HCC 2998): 37.8%; GI50 (A549 [12]): 22.4 µM; GI50 (MDA-MB-231 [13]): 3.92 µM; GI50 (CAKI-1 [14]): 4.58 µM
